{"source": "paper PMC11027041", "about": "(RSC Advances, 2024)", "key": {"[1]": {"molecular_target": "HDAC6 (Homo sapiens, UniProt Q9UBN7)", "sequence (Q9UBN7 whole entry)": "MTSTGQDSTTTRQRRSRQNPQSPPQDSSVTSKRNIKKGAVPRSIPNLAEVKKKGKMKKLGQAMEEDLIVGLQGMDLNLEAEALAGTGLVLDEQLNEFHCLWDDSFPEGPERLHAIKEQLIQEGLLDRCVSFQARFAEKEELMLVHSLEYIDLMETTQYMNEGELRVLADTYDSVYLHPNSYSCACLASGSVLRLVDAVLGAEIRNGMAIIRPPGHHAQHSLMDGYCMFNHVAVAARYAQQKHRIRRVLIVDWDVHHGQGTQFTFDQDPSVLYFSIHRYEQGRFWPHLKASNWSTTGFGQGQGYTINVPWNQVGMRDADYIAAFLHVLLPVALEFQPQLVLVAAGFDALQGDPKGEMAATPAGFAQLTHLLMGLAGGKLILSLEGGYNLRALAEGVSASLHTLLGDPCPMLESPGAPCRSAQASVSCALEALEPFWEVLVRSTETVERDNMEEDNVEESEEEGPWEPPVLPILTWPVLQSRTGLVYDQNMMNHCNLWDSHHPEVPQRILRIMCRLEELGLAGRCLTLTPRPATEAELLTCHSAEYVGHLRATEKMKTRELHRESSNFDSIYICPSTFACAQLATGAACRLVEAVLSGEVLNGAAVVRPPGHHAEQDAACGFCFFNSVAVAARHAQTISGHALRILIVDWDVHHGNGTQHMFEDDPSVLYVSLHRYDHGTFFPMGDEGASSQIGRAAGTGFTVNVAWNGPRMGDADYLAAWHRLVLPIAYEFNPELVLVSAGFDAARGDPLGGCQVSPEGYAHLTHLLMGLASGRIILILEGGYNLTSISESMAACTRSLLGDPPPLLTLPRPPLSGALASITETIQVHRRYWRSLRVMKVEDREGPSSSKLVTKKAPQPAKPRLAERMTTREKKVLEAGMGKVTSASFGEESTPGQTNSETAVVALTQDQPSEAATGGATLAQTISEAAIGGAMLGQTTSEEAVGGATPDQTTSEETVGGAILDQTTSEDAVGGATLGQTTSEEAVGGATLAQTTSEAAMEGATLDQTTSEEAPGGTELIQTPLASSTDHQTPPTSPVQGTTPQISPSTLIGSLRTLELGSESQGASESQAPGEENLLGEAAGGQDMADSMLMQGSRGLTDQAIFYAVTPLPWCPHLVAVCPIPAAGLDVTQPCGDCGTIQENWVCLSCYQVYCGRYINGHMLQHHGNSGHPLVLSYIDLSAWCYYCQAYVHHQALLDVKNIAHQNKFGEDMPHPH", "assay": "In vitro HDAC enzyme assay", "assay_type": "biochemical"}, "[2]": {"tested_on": "SF-268", "assay": "NCI-60 antiproliferative screening", "assay_type": "cell-based", "conditions": "Homo sapiens, SF-268, read-out: percent inhibition"}, "[3]": {"tested_on": "RPMI-8226", "assay": "NCI-60 antiproliferative screening", "assay_type": "cell-based", "conditions": "Homo sapiens, RPMI-8226, read-out: percent inhibition"}, "[4]": {"tested_on": "MDA-MB-231/ATCC", "assay": "NCI-60 antiproliferative screening", "assay_type": "cell-based", "conditions": "Homo sapiens, MDA-MB-231, read-out: percent inhibition"}, "[5]": {"tested_on": "HT29", "assay": "NCI-60 antiproliferative screening", "assay_type": "cell-based", "conditions": "Homo sapiens, HT-29, read-out: percent inhibition"}, "[6]": {"tested_on": "U251", "assay": "NCI-60 antiproliferative screening", "assay_type": "cell-based", "conditions": "Homo sapiens, U-251, read-out: percent inhibition"}, "[7]": {"tested_on": "NCI-H322M", "assay": "NCI-60 antiproliferative screening", "assay_type": "cell-based", "conditions": "Homo sapiens, read-out: percent inhibition"}, "[8]": {"tested_on": "COLO 205", "assay": "NCI-60 antiproliferative screening", "assay_type": "cell-based", "conditions": "Homo sapiens, COLO 205, read-out: percent inhibition"}, "[9]": {"tested_on": "MOLT-4", "assay": "NCI-60 antiproliferative screening", "assay_type": "cell-based", "conditions": "Homo sapiens, MOLT-4, read-out: percent inhibition"}, "[10]": {"molecular_target": "HDAC4 (Homo sapiens, UniProt P56524)", "sequence (P56524 whole entry)": "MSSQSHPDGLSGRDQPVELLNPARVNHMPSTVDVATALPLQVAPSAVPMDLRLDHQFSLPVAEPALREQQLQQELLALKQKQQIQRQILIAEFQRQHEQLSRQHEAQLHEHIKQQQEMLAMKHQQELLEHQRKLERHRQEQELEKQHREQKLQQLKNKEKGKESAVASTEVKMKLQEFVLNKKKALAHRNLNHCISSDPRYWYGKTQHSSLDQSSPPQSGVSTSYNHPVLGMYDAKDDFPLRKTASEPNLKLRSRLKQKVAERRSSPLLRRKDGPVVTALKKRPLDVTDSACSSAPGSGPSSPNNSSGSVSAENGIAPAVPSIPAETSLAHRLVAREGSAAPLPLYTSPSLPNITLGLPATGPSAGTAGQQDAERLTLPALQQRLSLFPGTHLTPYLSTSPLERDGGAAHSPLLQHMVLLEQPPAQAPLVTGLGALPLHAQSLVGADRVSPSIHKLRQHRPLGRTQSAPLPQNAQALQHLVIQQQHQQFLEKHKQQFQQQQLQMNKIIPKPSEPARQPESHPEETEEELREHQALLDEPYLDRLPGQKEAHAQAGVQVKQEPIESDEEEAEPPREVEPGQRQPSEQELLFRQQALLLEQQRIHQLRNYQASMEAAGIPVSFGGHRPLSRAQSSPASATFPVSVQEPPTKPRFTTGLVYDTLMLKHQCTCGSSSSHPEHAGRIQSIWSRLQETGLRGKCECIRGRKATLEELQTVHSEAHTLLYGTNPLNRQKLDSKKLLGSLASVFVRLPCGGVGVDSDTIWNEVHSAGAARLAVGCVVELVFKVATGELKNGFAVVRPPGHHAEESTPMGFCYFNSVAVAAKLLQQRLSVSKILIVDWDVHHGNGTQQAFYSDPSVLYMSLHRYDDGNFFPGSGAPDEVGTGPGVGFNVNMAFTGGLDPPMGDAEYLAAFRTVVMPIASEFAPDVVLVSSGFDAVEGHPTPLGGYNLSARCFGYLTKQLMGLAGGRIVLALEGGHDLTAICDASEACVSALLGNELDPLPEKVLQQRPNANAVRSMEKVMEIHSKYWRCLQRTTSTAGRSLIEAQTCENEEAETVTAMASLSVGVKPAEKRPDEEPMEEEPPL", "assay": "In vitro HDAC enzyme assay", "assay_type": "biochemical"}, "[11]": {"tested_on": "HCT-15", "assay": "NCI-60 antiproliferative screening", "assay_type": "cell-based", "conditions": "Homo sapiens, HCT-15, read-out: percent inhibition"}, "[12]": {"tested_on": "OVCAR-4", "assay": "NCI-60 antiproliferative screening", "assay_type": "cell-based", "conditions": "Homo sapiens, OVCAR-4, read-out: percent inhibition"}, "[13]": {"molecular_target": "HDAC1 (Homo sapiens, UniProt Q13547)", "sequence (Q13547 whole entry)": "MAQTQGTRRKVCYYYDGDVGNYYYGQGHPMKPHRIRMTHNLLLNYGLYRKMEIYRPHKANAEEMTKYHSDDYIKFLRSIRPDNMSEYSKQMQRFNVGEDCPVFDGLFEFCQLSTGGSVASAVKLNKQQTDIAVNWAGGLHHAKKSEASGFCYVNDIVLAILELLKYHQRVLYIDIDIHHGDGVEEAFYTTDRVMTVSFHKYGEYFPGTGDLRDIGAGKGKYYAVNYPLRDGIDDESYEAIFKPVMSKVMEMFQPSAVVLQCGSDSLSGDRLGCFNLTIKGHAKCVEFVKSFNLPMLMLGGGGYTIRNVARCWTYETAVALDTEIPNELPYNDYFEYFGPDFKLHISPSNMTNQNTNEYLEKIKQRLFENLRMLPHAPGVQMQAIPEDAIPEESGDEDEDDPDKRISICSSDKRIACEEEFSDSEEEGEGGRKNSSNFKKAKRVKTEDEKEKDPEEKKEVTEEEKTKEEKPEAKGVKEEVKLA", "assay": "In vitro HDAC enzyme assay", "assay_type": "biochemical"}, "[14]": {"tested_on": "NCI-H226", "assay": "NCI-60 antiproliferative screening", "assay_type": "cell-based", "conditions": "Homo sapiens, NCI-H226, read-out: percent inhibition"}, "[15]": {"tested_on": "IGROV1", "assay": "NCI-60 antiproliferative screening", "assay_type": "cell-based", "conditions": "Homo sapiens, IGROV-1, read-out: percent inhibition"}, "[16]": {"tested_on": "BT-549", "assay": "NCI-60 antiproliferative screening", "assay_type": "cell-based", "conditions": "Homo sapiens, BT-549, read-out: percent inhibition"}, "[17]": {"tested_on": "LOX IMVI", "assay": "NCI-60 antiproliferative screening", "assay_type": "cell-based", "conditions": "Homo sapiens, read-out: percent inhibition"}, "[18]": {"tested_on": "HOP-92", "assay": "NCI-60 antiproliferative screening", "assay_type": "cell-based", "conditions": "Homo sapiens, HOP-92, read-out: percent inhibition"}, "[19]": {"tested_on": "NCI/ADR-RES", "assay": "NCI-60 antiproliferative screening", "assay_type": "cell-based", "conditions": "Homo sapiens, read-out: percent inhibition"}, "[20]": {"tested_on": "SR", "assay": "NCI-60 antiproliferative screening", "assay_type": "cell-based", "conditions": "Homo sapiens, read-out: percent inhibition"}, "[21]": {"tested_on": "A498", "assay": "NCI-60 antiproliferative screening", "assay_type": "cell-based", "conditions": "Homo sapiens, A498, read-out: percent inhibition"}, "[22]": {"tested_on": "UO-31", "assay": "NCI-60 antiproliferative screening", "assay_type": "cell-based", "conditions": "Homo sapiens, UO-31, read-out: percent inhibition"}, "[23]": {"tested_on": "UACC-62", "assay": "NCI-60 antiproliferative screening", "assay_type": "cell-based", "conditions": "Homo sapiens, UACC-62, read-out: percent inhibition"}, "[24]": {"tested_on": "T-47D", "assay": "NCI-60 antiproliferative screening", "assay_type": "cell-based", "conditions": "Homo sapiens, T47D, read-out: percent inhibition"}, "[25]": {"tested_on": "ACHN", "assay": "NCI-60 antiproliferative screening", "assay_type": "cell-based", "conditions": "Homo sapiens, read-out: percent inhibition"}, "[26]": {"tested_on": "normal bone marrow cells HS-5", "assay": "Cell viability assay", "assay_type": "cell-based", "conditions": "72 h, read-out: Antiproliferative IC50 HS-5", "outline": "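Cells grown in IMDM with 20% FBS, 100 U per mL penicillin and 100 μg per mL streptomycin, then plated in 96-well format. Test compound exposure was 72 h. Alamar blue solution (1 mM, as added) was then applied for a further 5–6 h, and […] was read at 530/590 nm. Data were normalized to vehicle, as means of three independent measurements (standard errors <20%), and IC50 was calculated.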"}, "[27]": {"tested_on": "EKVX", "assay": "NCI-60 antiproliferative screening", "assay_type": "cell-based", "conditions": "Homo sapiens, read-out: percent inhibition"}, "[28]": {"tested_on": "SK-MEL-5", "assay": "NCI-60 antiproliferative screening", "assay_type": "cell-based", "conditions": "Homo sapiens, SK-MEL-5, read-out: percent inhibition"}, "[29]": {"tested_on": "DU-145", "assay": "NCI-60 antiproliferative screening", "assay_type": "cell-based", "conditions": "Homo sapiens, DU-145, read-out: percent inhibition"}, "[30]": {"tested_on": "SK-MEL-28", "assay": "NCI-60 antiproliferative screening", "assay_type": "cell-based", "conditions": "Homo sapiens, SK-MEL-28, read-out: percent inhibition"}, "[31]": {"tested_on": "MCF7", "assay": "NCI-60 antiproliferative screening", "assay_type": "cell-based", "conditions": "Homo sapiens, MCF7, read-out: percent inhibition"}}}
{"smiles": "COc1ccc(CN2[C@@H](C(=O)NCCCCCCC(=O)NO)Cc3c([nH]c4ccccc34)[C@@H]2C2CC2)cc1", "note": "[Compound 13d, (1S,3R)-1-Cyclopropyl-N-(7-(hydroxyamino)-7-oxoheptyl)-2-(4-methoxybenzyl)-2,3,4,9-tetrahydro-1H-pyrido[3,4-b]indole-3-carboxamide]", "values": [{"measurement": "IC50", "setting": "[1]", "value": "4.5 ± 0.21", "unit": "nM"}, {"measurement": "inhibition at 10 µM", "setting": "[2]", "value": 85.5, "unit": "%"}, {"measurement": "inhibition at 10 µM", "setting": "[3]", "value": 84.3, "unit": "%"}, {"measurement": "inhibition at 10 µM", "setting": "[4]", "value": 100, "unit": "%"}, {"measurement": "inhibition at 10 µM", "setting": "[5]", "value": 93.7, "unit": "%"}, {"measurement": "inhibition at 10 µM", "setting": "[6]", "value": 100, "unit": "%"}, {"measurement": "inhibition at 10 µM", "setting": "[7]", "value": 90.5, "unit": "%"}, {"measurement": "inhibition at 10 µM", "setting": "[8]", "value": 100, "unit": "%"}, {"measurement": "inhibition at 10 µM", "setting": "[9]", "value": 87.8, "unit": "%"}, {"measurement": "IC50", "setting": "[10]", "value": "> 50000", "unit": "nM"}, {"measurement": "activity for HDAC4 (in words)", "setting": "[10]", "value": "no activity"}, {"measurement": "inhibition at 10 µM", "setting": "[11]", "value": 91.2, "unit": "%"}, {"measurement": "inhibition at 10 µM", "setting": "[12]", "value": 59.4, "unit": "%"}, {"measurement": "IC50", "setting": "[13]", "value": "8.73 ± 0.46", "unit": "nM"}, {"measurement": "inhibition at 0.5 µM", "setting": "[13]; read-out: Inhibition% (inhibition rate, IR) against HDAC1, at a concentration of 500 nM, duplicate", "value": 99.2, "unit": "%"}, {"measurement": "inhibition at 10 µM", "setting": "[14]", "value": 71.9, "unit": "%"}, {"measurement": "inhibition at 10 µM", "setting": "[15]", "value": 100, "unit": "%"}, {"measurement": "inhibition at 10 µM", "setting": "[16]", "value": 74.5, "unit": "%"}, {"measurement": "inhibition at 10 µM", "setting": "[17]", "value": 100, "unit": "%"}, {"measurement": "inhibition at 10 µM", "setting": "[18]", "value": 100, "unit": "%"}, {"measurement": "inhibition at 10 µM", "setting": "[19]", "value": 38, "unit": "%"}, {"measurement": "inhibition at 10 µM", "setting": "[20]", "value": 84, "unit": "%"}, {"measurement": "inhibition at 10 µM", "setting": "[21]", "value": 100, "unit": "%"}, {"measurement": "inhibition at 10 µM", "setting": "[22]", "value": 92.3, "unit": "%"}, {"measurement": "inhibition at 10 µM", "setting": "[23]", "value": 100, "unit": "%"}, {"measurement": "inhibition at 10 µM", "setting": "[24]", "value": 100, "unit": "%"}, {"measurement": "inhibition at 10 µM", "setting": "[25]", "value": 99.3, "unit": "%"}, {"measurement": "IC50", "setting": "[26]", "value": "> 50000", "unit": "nM"}, {"measurement": "inhibition at 10 µM", "setting": "[27]", "value": 83.2, "unit": "%"}, {"measurement": "inhibition at 10 µM", "setting": "[28]", "value": 100, "unit": "%"}, {"measurement": "inhibition at 10 µM", "setting": "[29]", "value": 90.6, "unit": "%"}, {"measurement": "inhibition at 10 µM", "setting": "[30]", "value": 90.2, "unit": "%"}, {"measurement": "inhibition at 10 µM", "setting": "[31]", "value": 93.6, "unit": "%"}]}
